Published values of several laboratories.
Compare with care: the assays were run in different laboratories.

SMILES	target or system	test	system	conditions	quantity	result
N=C(CC(O)c1cc2c(F)cc(F)cc2c2cc(C(F)(F)F)ccc12)Nc1nc2ccccc2[nH]1 (stereo not drawn)	Plasmodium falciparum	parasite growth, ELISA	3D7	72 h, blood stage	IC50	5590 nM
Cc1ccc(N(CC2=NCCN2)c2cccc(O)c2)cc1	Plasmodium falciparum	parasite growth	K1	drug-resistant strain, blood stage	IC50	189000 nM
N.N.[Cl][Pt][Cl]	RS4-11	cell growth or viability, ATP luminescence		10 µM, 72 h	inhibition	100%
C[C@@H]1CC[C@H]2[C@@H](C)C(=O)O[C@@H]3O[C@@]4(C)CC[C@@H]1[C@]32OO4	Plasmodium falciparum	parasite growth	DD2	drug-resistant strain, blood stage	IC50	8.9 nM
CC(C)C[C@H](NC(=O)[C@H](CC(C)C)NC(=O)[C@H](CCCCN)NC(=O)[C@H](CCCCN)NC(=O)[C@H](CC(C)C)NC(=O)[C@H](CC(C)C)NC(=O)[C@H](CCCCN)NC(=O)[C@H](CCCCN)NC(=O)[C@H](CC(C)C)NC(=O)[C@H](CCC(=O)O)NC(=O)[C@H](CCCCN)NC(=O)[C@H](CCCCN)NC(=O)[C@H](CC(C)C)NC(=O)[C@@H](N)CC(C)C)C(N)=O	HCCC9810	cell growth or viability, CCK-8			IC50	9400 nM
CCN1CCN(Cc2ccc(Nc3nc4ccc(Oc5ccnc(NC(=O)C6CCN(C)CC6)c5)cc4n3C)cc2C(F)(F)F)CC1	Plasmodium falciparum	parasite growth, SYBR Green	3D7	blood stage	EC50	210 nM
N=C(CC(O)c1cc2c(F)cc(F)cc2c2cc(C(F)(F)F)ccc12)Nc1nnc(-c2ccc(F)cc2)o1 (stereo not drawn)	Plasmodium falciparum	parasite growth, ELISA	3D7	72 h, blood stage	IC50	> 37000 nM
CC(C)C[C@H](NC(=O)[C@H](CC(C)C)NC(=O)[C@H](CCCCN)NC(=O)[C@H](CCCCN)NC(=O)[C@H](CC(C)C)NC(=O)[C@H](CCC(=O)O)NC(=O)[C@H](CCCCN)NC(=O)[C@H](CCCCN)NC(=O)[C@H](CC(C)C)NC(=O)[C@H](CC(C)C)NC(=O)[C@H](CCCCN)NC(=O)[C@H](CCCCN)NC(=O)[C@H](CC(C)C)NC(=O)[C@@H](N)CC(C)C)C(N)=O	HCCC9810	cell growth or viability, CCK-8			IC50	24600 nM
CCN(CC)CCOc1ccc2c(c1)C(=O)c1cc(OCCN(CC)CC)ccc1-2	Plasmodium falciparum	parasite growth	DD2	drug-resistant strain, blood stage	IC50	556 nM
CC(C)C[C@H](NC(=O)[C@H](CC(C)C)NC(=O)[C@H](CCCCN)NC(=O)[C@H](CCCCN)NC(=O)[C@H](CC(C)C)NC(=O)[C@H](CC(C)C)NC(=O)[C@H](CCCCN)NC(=O)[C@H](CCCCN)NC(=O)[C@H](CC(C)C)NC(=O)[C@H](CC(C)C)NC(=O)[C@H](CCCCN)NC(=O)[C@H](CCCCN)NC(=O)[C@H](CC(C)C)NC(=O)[C@@H](N)CCC(=O)O)C(N)=O	HCCC9810	cell growth or viability, CCK-8			IC50	8870 nM
CC(=O)N[C@H]1[C@@H](O[C@@H]2O[C@H](C[C@@H](O)[C@H]3O[C@@H](n4ccc(=O)[nH]c4=O)[C@H](O)[C@@H]3O)[C@H](O)[C@H](O)[C@H]2NC(=O)/C=C/CCCCCCCCCC(C)C)O[C@H](CO)[C@@H](O)[C@@H]1O	MDA-MB-453	cell growth or viability, WST-1			IC50	160 nM
COc1ccc2cc1Oc1ccc(cc1)C[C@H]1c3c(cc4c(c3Oc3cc5c(cc3OC)CCN(C)[C@@H]5C2)OCO4)CCN1C	Plasmodium falciparum	parasite growth	DD2	drug-resistant strain, blood stage	IC50	136 nM
N=C(CC(O)c1cc2c(F)cc(F)cc2c2cc(C(F)(F)F)ccc12)NCc1ccc(F)cc1 (stereo not drawn)	Plasmodium falciparum	parasite growth, ELISA	3D7	72 h, blood stage	IC50	1110 nM
CO[C@H]1C[C@H](O[C@@H]2/C(C)=C/C[C@@H]3C[C@@H](C[C@]4(CC[C@H](C)[C@@H](C5CCCCC5)O4)O3)OC(=O)[C@@H]3C=C(C)/C(=N/O)[C@H]4OC/C(=C\C=C\[C@@H]2C)[C@]43O)O[C@@H](C)[C@@H]1O	Plasmodium falciparum	parasite growth	K1	drug-resistant strain, blood stage	IC50	311 nM
N=C(CC(O)c1cc2c(F)cc(F)cc2c2cc(C(F)(F)F)ccc12)NC1CC(F)(F)C1 (stereo not drawn)	Plasmodium falciparum	parasite growth, ELISA	3D7	72 h, blood stage	IC50	80.2 nM
